Published values collected from several papers.
Each line is one published result; the experiments were not run side by side.
Target: Serine/threonine-protein kinase 35 (STK35, Homo sapiens, UniProt Q8TDR2)

The remaining binding of CNC(=O)[C@@H]1CC[C@@H](n2c(-c3ccc4cnccc4c3)nc3ccc(C(=O)NCc4cccc(C(N)=O)c4)cc32)C1 is reported as 98% (binding, competition with immobilised ligand; 1 µM).
The remaining binding of Cc1cnn2ncc(-c3ccnc(N(C)C)n3)c2c1 is reported as 100% (binding; 1 µM).
FC(F)(F)Oc1cccc(-c2cnc3ccc(-c4ccncc4)nn23)c1 has a remaining binding of 100% (binding, competition with immobilised ligand; 5 µM).
N[C@@H]1CCN(c2nccc(-c3cnn4ncccc34)n2)C1 gave a remaining binding of 100% (binding; 1 µM).
O=C(Nc1cccnn1)N1CCC(=Cc2cccc(Oc3ccc(C(F)(F)F)cn3)c2)CC1 gave a remaining binding of 100% (cell-free assay, competition with immobilised ligand; 1 µM).
The remaining binding of C[C@@H](c1ccc(-n2cnc3c(N)ncnc32)cc1)N1CCc2nn(C)c(Cc3ccccc3)c2C1=O is reported as 83% (binding, competition with immobilised ligand; 0.1 µM).
The remaining binding of O=C(c1ccc(Nc2ncc(Cl)c(-c3ccc(Cl)s3)n2)cc1)N1CCC(N2CCCC2)CC1 is reported as 99% (binding, competition with immobilised ligand; 1 µM).
COc1ccc2cc(OCC3(C(=O)O)CN(C(=O)c4ccc(F)cc4)C3)ccc2c1 gave a remaining binding of 100% (cell-free assay, competition with immobilised ligand; 1 µM).
With O=C(Nc1c[nH]nc1C(=O)NC1CCNCC1)c1cc(F)cc(F)c1 the remaining binding was 100% (binding, competition with immobilised ligand; 1 µM).
The remaining binding of F[C@@H]1CCN(c2nccc(-c3cnn4ncccc34)n2)C1 is reported as 100% (binding; 1 µM).
O=C(c1ccc(Nc2ncc(Cl)c(-c3cc4ccccc4s3)n2)cc1)N1CCC(N2CCCC2)CC1 gave a remaining binding of 67% (binding, competition with immobilised ligand; 1 µM).
COc1ncc2cc3ccccc3nc2c1C#N has a remaining binding of 98% (cell-free assay, competition with immobilised ligand; 5 µM).
The remaining binding of COc1cc(-c2cn(C3CCc4c(F)cccc4N(CC(F)(F)F)C3=O)nn2)ccc1-n1cnc(C)c1 (stereo not shown) is reported as 100% (cell-free assay, competition with immobilised ligand; 1 µM).
For CN(C)c1ncc(F)c(-c2cnn3ncccc23)n1, the remaining binding was 100% (binding; 1 µM).
The remaining binding of CN(C(=O)c1ccccc1)c1cc(N(C)c2ccc3c(c2)CCc2ccc(C(=O)NCCN4CCOCC4)cc2C3=O)ccc1F is reported as 100% (cell-free assay, competition with immobilised ligand; 1 µM).
For COc1cnc(Nc2cccc(S(N)(=O)=O)c2)nc1N1CCN(c2ccccc2)C(=O)C1, the remaining binding was 100% (binding, competition with immobilised ligand; 1 µM).
CC1=C(C#N)[C@@H](c2ccc3[nH]nc(C)c3c2)C(C#N)=C(c2ccc(Cl)cc2)N1 has a remaining binding of 100% (cell-free assay, competition with immobilised ligand; 1 µM).
For O=C(NCCCN1CCOCC1)c1ccc(Nc2ncc(Cl)c(-c3ccc(Cl)s3)n2)cc1, the remaining binding was 100% (binding, competition with immobilised ligand; 1 µM).
The remaining binding of CN(C)C(=O)Cn1cc(-c2nc(C3(c4ccc(-c5cnc(N)nc5)cc4)CC3)no2)cn1 is reported as 94% (cell-free assay, competition with immobilised ligand; 1 µM).
The remaining binding of COc1ccnn2ncc(-c3ccnc(N(C)C)n3)c12 is reported as 95% (binding; 1 µM).
NS(=O)(=O)c1cc(NC(=O)C2(c3ccccc3Cl)CC2)ccc1Oc1cccc(Cl)c1 has a remaining binding of 94% (cell-free assay, competition with immobilised ligand; 1 µM).
C[C@H]1CCN(c2nccc(-c3cnn4ncccc34)n2)C1 has a remaining binding of 100% (binding; 1 µM).
